Reference: ChEMBL document CHEMBL1149380, “Synthesis of thieno[2,3-b]pyridinones acting as cytoprotectants and as inhibitors of [3H]glycine binding to the N-methyl-D-aspartate (NMDA) receptor” (J Med Chem, 2006)
pIC50, pKi: −log10 of the molar value.

Key:
[1] = target: Glutamate NMDA receptor; assay: Inhibition of [3H]glycine binding to NMDA receptor in rat brain membranes; format: cell membranes
Method in brief: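 [3H]glycine displaced from rat hippocampal membranes in presence of 10 µM glutamic acid; 4-5 inhibitor concentrations giving 20-90% inhibition of specific binding; Ki derived; number of experiments given per value.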

[2] = tested on: L cells; assay: Cytotoxicity against mouse fibroblast L(tk-) cells transfected with human NMDA using LDH assay; format: functional, cell-based; conditions: L929
Method in brief: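 Mouse L(tk-) fibroblast clone L12-G10 co-transfected with dexamethasone-inducible human NR1a/NR2A; seeded 15 × 10^3 cells/well, grown overnight, then receptor expression induced with 4 µM dexamethasone in Mg2+-free medium with 5% FCS (supplies glutamate and glycine) and 50 mM KCl. Compounds added at increasing, trypan-blue-verified nontoxic concentrations for 24 h. Cell death read as LDH release (INT formazan, 490 nm) relative to total LDH; four-parameter logistic fit for IC50.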

[3] = tested on: Rattus norvegicus; assay: Effect on brain tissue level after 6 min at 10mg/kg, iv; format: ADME, organism-based, Wistar; conditions: in vivo, 0.1 h
Method in brief: (§1)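 Male Wistar rats given 10 mg/kg intravenously; plasma and brain tissue levels measured 6 min (n = 3) and 1 h (n = 3) after dosing; brain expressed as µmol/kg.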

[4] = tested on: Mus musculus; assay: Protection of mice against maximal e-shock after 30 min at 43 mg/kg; format: functional
Method in brief: (§2)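 Male Swiss mice, 10 per dose, dosed intraperitoneally (vehicle 8 parts DMSO, 10 parts H2O); doses spanned 0.3-100 mg/kg depending on compound. Maximal electroshock applied 30 or 60 min later; tonic hind limb extension scored as unprotected. Dose-response fitted to a hyperbolic function giving ID50.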

[5] = tested on: Rattus norvegicus; assay: Effect on brain tissue level after 1h at 10 mg/kg, iv; format: ADME, organism-based, Wistar; design: dose 10 mg/kg, route intravenous; conditions: in vivo; method in brief: as §1
[6] = tested on: Rattus norvegicus; assay: Effect on brain tissue level after 6 min at 5 mg/kg, iv; format: ADME, organism-based, Wistar; design: dose 5 mg/kg, route intravenous; conditions: in vivo, 0.1 h
Method in brief: (§3)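 Male Wistar rats given 5 mg/kg intravenously; plasma and brain tissue levels measured at 6 min and 1 h, n = 3 per time; brain expressed as µmol/kg.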

[7] = tested on: Rattus norvegicus; assay: Effect on brain tissue level after 1h at 5 mg/kg, iv; format: ADME, organism-based, Wistar; design: dose 5 mg/kg, route intravenous; conditions: in vivo; method in brief: as §3
[8] = tested on: Mus musculus; assay: Protection of mice against maximal e-shock at 0.7 mg/kg; format: functional; method in brief: as §2
[9] = target: D(2) dopamine receptor (Rattus norvegicus, UniProt P61169); assay: Displacement of [3H]raclopride from dopamine receptor D2 in rat striatal membrane; format: cell membranes, Striatum
[10] = tested on: Mus musculus; assay: Protection of mice against maximal e-shock at 30 mg/kg; format: functional; method in brief: as §2
[11] = tested on: Mus musculus; assay: Protection of mice against maximal e-shock after 30 min at 15.5 mg/kg; format: functional; method in brief: as §2
[12] = tested on: Mus musculus; assay: Protection of mice against maximal e-shock after 60 min at 13.5 mg/kg; format: functional; method in brief: as §2

Sequence of D(2) dopamine receptor (P61169 whole entry): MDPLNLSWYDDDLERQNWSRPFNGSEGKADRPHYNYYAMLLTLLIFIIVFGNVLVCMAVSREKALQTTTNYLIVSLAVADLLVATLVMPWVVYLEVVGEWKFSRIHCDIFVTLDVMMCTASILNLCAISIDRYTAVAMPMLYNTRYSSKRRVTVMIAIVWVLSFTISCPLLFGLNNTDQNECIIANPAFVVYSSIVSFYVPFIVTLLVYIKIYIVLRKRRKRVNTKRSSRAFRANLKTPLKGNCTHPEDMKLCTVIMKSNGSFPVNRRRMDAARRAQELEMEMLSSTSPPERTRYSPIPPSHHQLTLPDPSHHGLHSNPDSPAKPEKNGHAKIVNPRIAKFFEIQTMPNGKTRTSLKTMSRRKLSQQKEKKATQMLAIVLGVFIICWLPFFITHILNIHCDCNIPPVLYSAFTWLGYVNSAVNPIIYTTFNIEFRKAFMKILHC

SMILES	pKi [1]	pIC50 [2]	other results
CC(C)c1c(Cl)sc2nc(O)c(-c3ccccc3)c(O)c12	8.18	–	–
CCc1csc2nc(O)c(-c3cccc(Oc4ccccc4)c3)c(O)c12	6.75	< 4.30	–
CC(C)c1c(Cl)sc2nc(O)c(-c3cccc(Oc4ccccc4)c3)c(O)c12	8.84	5.28	brain level [3]: 3.5 µmol/kg; Activity [4]: 50%; brain level [5]: 0.28 µmol/kg
Cc1c(Cl)sc2nc(O)c(-c3cccc(Oc4ccccc4)c3)c(O)c12	7.64	< 3.70	–
COCc1csc2nc(O)c(-c3cccc(Oc4ccccc4)c3)c(O)c12	7.44	4.25	–
CCc1csc2nc(O)c(-c3ccccc3)c(O)c12	6.28	–	–
Oc1nc2sc(Cl)c(C3CC3)c2c(O)c1-c1ccccc1	7.24	–	–
CC(C)c1csc2nc(O)c(-c3ccccc3)c(O)c12	5.82	–	–
NCCc1c(Cl)sc2nc(O)c(-c3ccccc3)c(O)c12	5.34	–	pIC50 [9]: < 5.00
Oc1nc2sccc2c(O)c1-c1ccccc1	4.79	–	–
Cc1csc2nc(O)c(-c3ccccc3)c(O)c12	5.08	–	–
Oc1nc2sccc2c(O)c1-c1cccc(Oc2ccccc2)c1	6.43	4.05	–
Oc1nc2sc(Cl)cc2c(O)c1-c1cccc(Oc2ccccc2)c1	7.78	4.81	Activity [10]: 10%
O=c1[nH]c2ccccc2c(O)c1-c1ccccc1	4.91	–	–
Oc1nc2sc(Cl)c(C3CCCCC3)c2c(O)c1-c1cccc(Oc2ccccc2)c1	< 4.52	< 4.30	–
CCC(C)c1csc2nc(O)c(-c3cccc(Oc4ccccc4)c3)c(O)c12 (centres undefined)	7.02	< 4.30	–

SMILES	pKi [1]	pIC50 [2]	other results
O=c1[nH]c2cc(Cl)ccc2c(O)c1-c1ccccc1	6.82	–	–
CC1=C(CN)SC2NC(=O)C(c3cccc(Oc4ccccc4)c3)=C(O)C12 (centres undefined)	5.70	–	–
CCCc1c(Cl)sc2nc(O)c(-c3cccc(Oc4ccccc4)c3)c(O)c12	8.39	4.80	–
Oc1nc2sc3c(c2c(O)c1-c1cccc(Oc2ccccc2)c1)CCCC3	6.41	< 4.52	–
Oc1nc2sc3c(c2c(O)c1-c1cccs1)CCCC3	4.64	–	–
CCc1c(Cl)sc2nc(O)c(-c3cccc(Oc4ccccc4)c3)c(O)c12	8.95	–	Activity [11]: 50%; Activity [12]: 50%
Oc1nc2sc(Cl)c(C3CC3)c2c(O)c1-c1cccc(Oc2ccccc2)c1	8.02	–	–
Cc1csc2nc(O)c(-c3cccc(Oc4ccccc4)c3)c(O)c12	6.48	< 3.60	–
CC(C)c1c(Cl)sc2nc(S)c(-c3cccc(Oc4ccccc4)c3)c(O)c12	6.86	–	–
CCc1c(Br)sc2nc(O)c(-c3ccccc3)c(O)c12	7.98	–	–
COCc1c(Cl)sc2nc(O)c(-c3cccc(Oc4ccccc4)c3)c(O)c12	8.80	4.80	Activity [10]: 30%
Oc1nc2sc3c(c2c(O)c1-c1cccc(Oc2ccccc2)c1)CCC3	6.93	–	–
CC(C)(C)c1c(Cl)sc2nc(O)c(-c3cccc(Oc4ccccc4)c3)c(O)c12	8.48	4.81	–
Cc1sc2nc(O)c(-c3ccccc3)c(O)c2c1C	5.90	–	–
Oc1nc2cscc2c(O)c1-c1ccccc1	4.59	–	–

Continued by rising pKi [1], values first:

pKi [1]	SMILES	pIC50 [2]	other results
4.01	Oc1nc2ccsc2c(O)c1-c1ccccc1	–	–
4.47	Cc1csc2nc(O)c(-c3cccs3)c(O)c12	–	–
4.64	Cc1cc2c(O)c(-c3cccs3)c(O)nc2s1	–	–
4.78	NCCc1c(Cl)sc2[nH]c(=O)c(-c3cccc(Oc4ccccc4)c3)c(O)c12	–	pIC50 [9]: < 4.52
5.02	Cc1cc2c(O)c(-c3ccccc3)c(O)nc2s1	–	–
5.32	Oc1nc2scc(C3CC3)c2c(O)c1-c1ccccc1	–	–
5.37	Oc1nc2sc3c(c2c(O)c1-c1ccccc1)CCCC3	–	–
5.51	CCc1cc2c(O)c(-c3ccccc3)c(O)nc2s1	–	–
5.75	Oc1nc2sc(Br)cc2c(O)c1-c1ccccc1	–	–
6.03	CCC(C)c1csc2nc(O)c(-c3ccccc3)c(O)c12 (centres undefined)	–	–
6.05	CC(C)c1c(Cl)sc2nc(S)c(-c3ccccc3)c(O)c12	–	–
6.41	Cc1c(Br)sc2nc(O)c(-c3ccccc3)c(O)c12	–	–
6.57	Cc1c(Cl)sc2nc(O)c(-c3ccccc3)c(O)c12	–	–
7.10	CCCCCCc1c(Cl)sc2nc(O)c(-c3cccc(Oc4ccccc4)c3)c(O)c12	< 4.30	–
7.16	OCc1c(Cl)sc2nc(O)c(-c3cccc(Oc4ccccc4)c3)c(O)c12	–	–
7.43	Oc1nc2sc3c(c2c(O)c1-c1cccc(Oc2ccccc2)c1)CCCS3	< 3.60	–
8.05	CCc1c(Cl)sc2nc(O)c(-c3ccccc3)c(O)c12	–	–
8.24	CCC(C)c1c(Cl)sc2nc(O)c(-c3ccccc3)c(O)c12 (centres undefined)	–	–
8.70	CCC(C)c1c(Cl)sc2nc(O)c(-c3cccc(Oc4ccccc4)c3)c(O)c12 (centres undefined)	5.10	–
8.85	O=c1[nH]c2cc(Cl)ccc2c(O)c1-c1cccc(Oc2ccccc2)c1	–	brain level [6]: 5.5 µmol/kg; brain level [7]: 1.4 µmol/kg; Activity [8]: 50%
